Source: ChEMBL document CHEMBL5257137, “Inhibition of Thiamine Diphosphate-Dependent Enzymes by Triazole-Based Thiamine Analogues” (ACS Med Chem Lett, 2023)

Tests used:
Escherichia coli [1] = experiment: Inhibition of Escherichia coli OGDHc E1 subunit assessed as DCPIP reduction at 250 uM preincubated for 60 mins followed by […] addition using 50 uM ThDP as substrate by microplate reader analysis
Method in brief: (§1)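 Single-point preliminary screen with compound at 250 μM and ThDP at 50 μM. Values are means of three technical replicates.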

[2] = target: T1, Pyruvate dehydrogenase E1 component subunit alpha, somatic form, mitochondrial (Sus scrofa, UniProt P29804); experiment: Inhibition of porcine PDHc E1-subunit assessed as DCPIP reduction preincubated for 30 mins followed by pyruvate addition using 10 uM ThDP as substrate by microplate reader analysis
T1 sequence (P29804 whole entry): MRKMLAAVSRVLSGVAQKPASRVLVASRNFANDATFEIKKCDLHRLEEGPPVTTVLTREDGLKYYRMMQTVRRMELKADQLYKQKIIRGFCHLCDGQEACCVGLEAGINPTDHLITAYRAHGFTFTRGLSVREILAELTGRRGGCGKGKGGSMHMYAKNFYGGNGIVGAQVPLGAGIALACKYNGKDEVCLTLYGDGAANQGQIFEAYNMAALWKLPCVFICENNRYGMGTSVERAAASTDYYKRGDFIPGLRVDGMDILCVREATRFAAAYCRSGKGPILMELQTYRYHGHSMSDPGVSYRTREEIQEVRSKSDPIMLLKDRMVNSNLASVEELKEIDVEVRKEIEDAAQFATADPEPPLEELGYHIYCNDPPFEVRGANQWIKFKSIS

Aerococcus viridans [3] = experiment: Inhibition of Aerococcus viridans pyruvate oxidase at 250 uM preincubated for 30 mins followed by pyruvate addition using 125 uM ThDP as substrate by microplate reader analysis
Aerococcus viridans [4] = experiment: Inhibition of Aerococcus viridans pyruvate oxidase at 250 uM preincubated for 30 mins followed by pyruvate addition using 50 uM ThDP as substrate by microplate reader analysis; method in brief: as §1
Escherichia coli [5] = experiment: Inhibition of Escherichia coli OGDHc E1 subunit assessed as DCPIP reduction at 250 uM preincubated for 60 mins followed by […] addition using 125 uM ThDP as substrate by microplate reader analysis
Plasmodium falciparum [6] = experiment: Antiplasmodial activity against chloroquine-sensitive Plasmodium falciparum 3D7 infected in human erythrocyte assessed as inhibition of parasite proliferation in thiamine free medium by SYBR-Safe assay; format: functional, organism-based; conditions: 3D7, Erythrocyte
Method in brief: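 3D7 parasites in human erythrocytes cultured in thiamine-free medium with a range of compound concentrations. […] Means come from three independent experiments, each run in three technical replicates.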

[7] = target: T1, Pyruvate dehydrogenase E1 component subunit alpha, somatic form, mitochondrial; experiment: Inhibition of porcine PDHc E1-subunit assessed as inhibition constant preincubated for 30 mins followed by pyruvate addition using 10 uM ThDP as substrate by microplate reader analysis
Plasmodium falciparum [8] = experiment: Antiplasmodial activity against chloroquine-sensitive Plasmodium falciparum 3D7 infected in human erythrocyte assessed as inhibition of parasite proliferation in presence of 297uM thiamine by SYBR-Safe assay; format: functional, organism-based; conditions: 3D7, Erythrocyte
Method in brief: (§2)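 P. falciparum 3D7-infected erythrocytes were exposed to compound in culture medium with added thiamine, 2.97 μM or 297 μM. Proliferation was read as parasite DNA by SYBR-Safe assay.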

Plasmodium falciparum [9] = experiment: Antiplasmodial activity against Plasmodium falciparum 3D7 infected in human erythrocyte assessed as intraerythrocytic growth inhibition in thiamine-free medium by [3H]-hypoxanthine incorporation assay; format: functional, organism-based; conditions: 3D7, Erythrocyte
Plasmodium falciparum [10] = experiment: Antiplasmodial activity against chloroquine-sensitive Plasmodium falciparum 3D7 infected in human erythrocyte assessed as inhibition of parasite proliferation in presence of 2.97uM thiamine by SYBR-Safe assay; format: functional, organism-based; conditions: 3D7, Erythrocyte; method in brief: as §2
Plasmodium falciparum [11] = experiment: Antiplasmodial activity against Plasmodium falciparum 3D7 infected in human erythrocyte assessed as intraerythrocytic growth inhibition in presence thiamine-rich medium by [3H]-hypoxanthine incorporation assay; format: functional, organism-based; conditions: 3D7, Erythrocyte

Structure (SMILES)	inhibition (Escherichia coli [1]) [%]	inhibition (Aerococcus viridans [3]) [%]	inhibition (Aerococcus viridans [4]) [%]	inhibition (Escherichia coli [5]) [%]	further results
COc1ccc(-c2cn(CCCCc3cn(Cc4cnc(C)nc4N)nn3)nn2)cc1	< 20	< 20	< 20	< 20	IC50 [2]: 6 µM
Cc1ncc(Cn2cc(CCn3cc(-c4ccccc4)nn3)nn2)c(N)n1		< 20		< 20	
Cc1ncc(Cn2cc(CCCn3cc(-c4ccccc4)nn3)nn2)c(N)n1	< 20	< 20	< 20	< 20	
COc1ccc(-c2cn(CCCc3cn(Cc4cnc(C)nc4N)nn3)nn2)cc1	< 20	< 20	< 20	< 20	
Cc1ncc(Cn2cc(CCCCC(=O)NO)nn2)c(N)n1					IC50 (Plasmodium falciparum [6]): 3 µM; IC50 [2]: 8 µM; Ki [7]: 40 nM
Cc1ncc(Cn2cc(CCCC(=O)NO)nn2)c(N)n1					IC50 [2]: 9 µM; Ki [7]: 45 nM
Cc1ncc(Cn2cc(CCCCn3cc(-c4ccc(F)cc4)nn3)nn2)c(N)n1	< 20	< 20	< 20	< 20	
COc1ccc(-c2cn(CCc3cn(Cc4cnc(C)nc4N)nn3)nn2)cc1		< 20	< 20	< 20	
Cc1ncc(Cn2cc(CCCCn3cc(-c4ccccc4)nn3)nn2)c(N)n1	< 20	< 20	< 20	< 20	
Cc1ncc(Cn2cc(CCCn3cc(-c4ccc(F)cc4)nn3)nn2)c(N)n1	< 20	< 20	< 20	< 20	
Cc1ncc(C[n+]2csc(CCO)c2C)c(O)n1					IC50 (Plasmodium falciparum [8]): 5.5 mM; IC50 (Plasmodium falciparum [6]): 11 µM; IC50 (Plasmodium falciparum [9]): 11 µM; IC50 (Plasmodium falciparum [10]): 5.2 mM; IC50 (Plasmodium falciparum [11]): 5.2 µM
Cc1ncc(Cn2cc(CCn3cc(-c4ccc(F)cc4)nn3)nn2)c(N)n1		< 20	< 20	< 20	
